Laboratory results reported in article PMC11439047 (Nature Communications, 2024).
Positions count from the first letter of the chain named.

Columns and labels:
P2X1 receptor K136A = biological target: T1, P2X1 receptor K136A (Homo sapiens, UniProt P51575, K136A); test: Saturation radioligand binding with [3H]-α,β-methylene ATP
T1 sequence (P51575 1-399 K136A): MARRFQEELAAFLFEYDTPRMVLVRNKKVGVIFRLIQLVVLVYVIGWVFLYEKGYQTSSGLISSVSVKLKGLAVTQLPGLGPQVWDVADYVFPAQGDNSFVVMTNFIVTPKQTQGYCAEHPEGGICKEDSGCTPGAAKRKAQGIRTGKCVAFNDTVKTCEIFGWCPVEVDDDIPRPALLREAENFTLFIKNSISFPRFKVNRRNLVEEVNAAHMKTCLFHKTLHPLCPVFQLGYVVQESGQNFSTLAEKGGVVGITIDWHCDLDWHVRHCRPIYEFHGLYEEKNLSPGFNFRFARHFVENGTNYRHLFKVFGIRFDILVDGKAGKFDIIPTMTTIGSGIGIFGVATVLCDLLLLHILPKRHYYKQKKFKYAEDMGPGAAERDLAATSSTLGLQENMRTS
Procedure, shortened: (§1)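 Whole HEK293 Flp-In T-REx cells stably expressing receptor, tetracycline-induced (150 ng/ml, 2 days), 15,000 cells/well, washed in HEPES binding buffer pH 7.4 with Ca2+/Mg2+. Increasing [3H]-α,β-methylene ATP added, 3 h room temperature with gentle agitation; non-specific binding with 10 μM ATP. Ice-cold 0.9% NaCl washes, scintillation counting (CCPM). Specific binding fitted one-site; values above 300 nM termed not defined.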

P2X1 receptor R139P [1] = biological target: T2, P2X1 receptor R139P (Homo sapiens, UniProt P51575, R139P); test: as above
T2 sequence (P51575 1-399 R139P): T1 sequence (P51575 1-399 K136A) with A136K, R139P
Procedure, shortened: as §1

P2X1 receptor M214A = biological target: T3, P2X1 receptor M214A (Homo sapiens, UniProt P51575, M214A); test: Calcium ion influx assay; type: cell-based
T3 sequence (P51575 1-399 M214A): T1 sequence (P51575 1-399 K136A) with A136K, M214A

P2X1 receptor K136W = biological target: T4, P2X1 receptor K136W (Homo sapiens, UniProt P51575, K136W); test: Saturation radioligand binding with [3H]-α,β-methylene ATP
T4 sequence (P51575 1-399 K136W): T1 sequence (P51575 1-399 K136A) with A136W
Procedure, shortened: as §1

P2X1 receptor R139A = biological target: T5, P2X1 receptor R139A (Homo sapiens, UniProt P51575, R139A); test: Calcium ion influx assay; type: cell-based
T5 sequence (P51575 1-399 R139A): T1 sequence (P51575 1-399 K136A) with A136K, R139A

P2X1 receptor D170A = biological target: T6, P2X1 receptor D170A (Homo sapiens, UniProt P51575, D170A); test: Saturation radioligand binding with [3H]-α,β-methylene ATP
T6 sequence (P51575 1-399 D170A): T1 sequence (P51575 1-399 K136A) with A136K, D170A

P2X1 receptor R139P [2] = biological target: T2, P2X1 receptor R139P; test: Calcium ion influx assay; type: cell-based; conditions: maximal α,β-methylene ATP

## Nc1ncnc2c1ncn2[C@@H]1O[C@H](COP(=O)(O)CP(=O)(O)OP(=O)(O)O)[C@@H](O)[C@H]1O [α,β-methylene ATP]
P2X1 receptor K136A
  binding affinity compared to WT-P2X1: similar
P2X1 receptor R139P [1]
  binding affinity compared to WT-P2X1: reduced
P2X1 receptor M214A
  fold decrease in potency compared to WT-P2X1: 7 fold
P2X1 receptor M214A; maximal α,β-methylene ATP
  desensitisation rate compared to WT-P2X1: significantly slowed the desensitisation rate
P2X1 receptor K136W
  binding affinity compared to WT-P2X1: similar
P2X1 receptor R139A
  fold decrease in potency compared to WT-P2X1: 3.5 fold
P2X1 receptor R139A; maximal α,β-methylene ATP
  desensitisation rate compared to WT-P2X1: significantly slowed the desensitisation rate
P2X1 receptor D170A
  binding affinity compared to WT-P2X1: beyond the threshold that could be accurately measured
P2X1 receptor R139P [2]
  desensitisation rate compared to WT-P2X1: significantly slowed the desensitisation rate
